The source of these data is ChEMBL document CHEMBL1772966, “3,5-Bis(benzylidene)-1-[3-(2-hydroxyethylthio)propanoyl]piperidin-4-ones: a novel cluster of potent tumor-selective cytotoxins” (J Med Chem, 2011).

As a reminder, the IC50 is the concentration at which inhibition is half-maximal. Read a low IC50 as inhibition by little substance. In general, CC50 refers to the concentration that lowers cell viability or growth by half. Read a high CC50 as better tolerance by the cells. For orientation: LD50 means the dose at which mortality reaches 50%. Low readings indicate a more toxic substance, high ones a less toxic substance.

Series [1] relates to HSC-2. Briefly: Selectivity index, ratio of average CC50 for normal human cell line to CC50 for human HSC2 cells.
The test system of series [2] is HSC-3. Briefly: Selectivity index, ratio of average CC50 for normal human cell line to CC50 for human HSC3 cells.
Series [3] deals with CCRF-CEM. The series is described as follows: Ratio of melphalan IC50 to compound IC50 for human CEM cells. Format: functional.
The nature of series [4]: Anticancer activity against human Molt4/C8 cells after 72 hrs. Format: functional, cell-based. As to conditions: MOLT-4, 72 h.
Series [5] relates to CCRF-CEM. The series is described as follows: Anticancer activity against human CEM cells after 72 hrs. The format is functional, cell-based.
The next series has as its system L1210. Briefly: Anticancer activity against mouse L1210 cells after 48 hrs. Format: functional, cell-based. As to conditions: L1210, 48 h.
The test system of series [6] is HL-60. The series is described as follows: Cytotoxicity against human HL60 cells after 48 hrs. Format: functional. As to conditions: HL-60, 48 h.
In series [7] the test system is HSC-2. Briefly: Cytotoxicity against human HSC2 cells after 48 hrs. The format is functional. Particulars: HSC-2, 48 h.
In series [8] the test system is HSC-3. The series is described as follows: Cytotoxicity against human HSC3 cells after 48 hrs. The format is functional. Particulars: HSC-3, 48 h.
The test system of series [9] is HSC-4. The series is described as follows: Cytotoxicity against human HSC4 cells after 48 hrs. Format: functional. As to conditions: HSC-4, 48 h.
Series [10] can be described thus: Cytotoxicity against human HGF cells after 48 hrs. The format is cell-based.
For series [11], the system named is Mus musculus. The series is described as follows: Toxicity in mouse assessed as mortality at 30 to 300 mg/kg, ip after 0.5 to 4 hrs. As to conditions: in vivo. On the set-up: dose 30-300 mg/kg, route intraperitoneal. The format is organism-based. In outline:
(§1)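 Mice dosed intraperitoneally at 30, 100 and 300 mg/kg; animals observed for deaths and neurological deficit at 0.5 and 4 h after injection.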

The subject of series [12] is Mus musculus. Briefly: Neurotoxicity in mouse at 30 to 300 mg/kg, ip after 0.5 to 4 hrs by rotarod method. The format is toxicity, organism-based. On the set-up: dose 30-300 mg/kg, route intraperitoneal. Particulars: in vivo. The gist of the method: as §1
(In general: In the rotarod test animals must keep their balance on a rotating rod.)

For series [13], the system named is Rattus norvegicus. Briefly: Toxicity in rat assessed as mortality at 50 mg/kg, po measured upto 4 hrs. As to conditions: in vivo. Format: organism-based. On the set-up: dose 50 mg/kg, route oral. In outline: (§2)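 Rats given a single oral dose of 50 mg/kg; monitored intermittently over 4 h for fatalities and neurological deficit.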
The subject of series [14] is Rattus norvegicus. Briefly: Neurotoxicity in rat at 50 mg/kg, po measured upto 4 hrs by rotarod method. Format: toxicity, organism-based. The arrangement: dose 50 mg/kg, route oral. As to conditions: in vivo. The gist of the method:
as §2

Series [15] is described as follows: Cytotoxicity against human HPC cells after 48 hrs. Format: cell-based.
A short description of series [16]: Cytotoxicity against human HPLF cells after 48 hrs. Format: cell-based.
Series [17] relates to HL-60. The series is described as follows: Selectivity index, ratio of average CC50 for normal human cell line to CC50 for human HL-60 cells.
Series [18] relates to HSC-4. Briefly: Selectivity index, ratio of average CC50 for normal human cell line to CC50 for human HSC4 cells.
A short description of series [19]: Toxicity in mouse harboring L1210 cells. The format is organism-based.
A short description of series [20]: Toxicity in mouse harboring P-388 cells. Format: organism-based.
Another series deals with HT-29. Briefly: Anticancer activity against human HT-29 cells. The format is functional, cell-based.

With `Cc1ccc(/C=C2\CN(C(=O)CCSCCO)C/C(=C\c3ccc(C)cc3)C2=O)cc1`, the Ratio in the series with HSC-2 [1] turned out to be 9.4; with HSC-3 [2], 4.9; in the series with HL-60 [17] it was 4; in the series with HSC-4 [18], 6.9. Moreover, in the series on CCRF-CEM [3], the “Ratio IC50” value worked out at 2.3. In addition, the half-maximal inhibitory concentration (IC50) was found to be 1.85 µM in series [4], 1.1 µM in the series with CCRF-CEM [5] and 5.91 µM in the series with L1210. The CC50 is 2.1 µM in the series with HL-60 [6], 0.89 µM with HSC-2 [7], 1.7 µM with HSC-3 [8] and 1.2 µM in the series with HSC-4 [9]. The CC50 at 48 h in [10] is 9.1 µM; in series [15] it was 7.5 µM; in series [16], 8.4 µM. The Activity entry in the series on Mus musculus [11], in the series with Mus musculus [12], with Rattus norvegicus [13] and in the series on Rattus norvegicus [14] was “Non-toxic” each time.
Turning to `N[C@@H](Cc1ccc(N(CCCl)CCCl)cc1)C(=O)O` [MELPHALAN], the Ratio in the series on HSC-2 [1] is recorded as 24.1; in the series on HSC-3 [2], 8.4; in the series with HL-60 [17], 150; in the series on HSC-4 [18], 6.6. The CC50 in the series with HL-60 [6] was determined as 1.4 µM; in the series with HSC-2 [7], 8.7 µM; in the series with HSC-3 [8] it was 25 µM; in the series with HSC-4 [9], 32 µM. Besides, the LD50 in series [19] and in [20] was 21.7 mg/kg each time. In the series on HT-29, this molecule gave an IC50 of 46.8 µM.
